Assay results pooled from the literature.
Compare with care: the assays were run in different laboratories.
Cell line: CCRF-CEM
Read-out: cell growth or viability

`O=C1C(=Cc2ccc(Cl)c(Cl)c2)CN(C(=O)C(Cl)Cl)CC1=Cc1ccc(Cl)c(Cl)c1` gave a CC50 of 0.0932 µM (imaging; 24 h).
`COc1ccc(C(=O)/C=C/c2cccc(Cl)c2Cl)cc1S(N)(=O)=O` gave an inhibition of 99% (SRB; 10 µM).
`COc1cc(-c2cn(-c3cc(=O)oc4ccc(Cl)cc34)nn2)cc(OC)c1OC` has a CC50 of 37.2 µM (48 h).
With `O=C(CN1C(=O)SC(=Cc2ccccn2)C1=O)Nc1nc2ccccc2s1` the CC50 was 11.9 µM (MTT; 48 h).
`COc1ccc(-c2cn(-c3cc(=O)oc4ccc(Br)cc34)nn2)cc1` gave a CC50 of 9.8 µM (48 h).
`COc1ccc(C(=O)/C=C/c2ccc3ccccc3c2)cc1S(N)(=O)=O` has a GI50 of 2.6 µM (SRB; 48 h).
`O=C1C(=Cc2ccc(F)c(F)c2)CN(C(=O)C(Cl)Cl)CC1=Cc1ccc(F)c(F)c1` gave a CC50 of 0.0993 µM (imaging; 24 h).
The GI50 of `COc1cccc(Oc2ccccc2NC(=O)CNC(=O)c2cccc3ccccc23)c1` is reported as 0.363 µM (SRB; 48 h).
